Experimental data as given in ChEMBL document CHEMBL1240299, “C3-symmetric peptide scaffolds are functional mimetics of trimeric CD40L” (Nat Chem Biol, 2005).
Active and inactive are the calls of the source. The rule behind the calls is not given here. Non-standard residues stand in square brackets, D forms with d. Residues, ends and D or L forms follow the SMILES beside them. Groups on a side chain read outwards from the residue. Ahx = NCCCCCC(=O)O

Assays:
[1] = test system: BL-41; assay: Induction of apoptosis in CD40-positive human BL41 cells assessed as decrease in reduction in DiOC6 dye uptake after DAPI staining by epifluorescence microscopy; format: functional, cell-based
[2] = test system: BL-41; assay: Induction of apoptosis in CD40-positive human BL41 cells assessed as level of CD40 expression by mean fluorescence intensity; format: functional, cell-based
[3] = target: T1, Tumor necrosis factor receptor superfamily member 5 (Homo sapiens, UniProt P25942); assay: Inhibition of recombinant human CD40L:mouse CD8 tail binding to human CD40 at 10 uM by surface plasmon resonance method
Procedure, shortened: (§1)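 hCD40:mIg was captured on an anti-mouse Ig chip. A fixed amount of soluble hCD40L:CD8 was premixed with increasing ligand concentrations, and the mixtures were injected at 25 °C in HBS-EP, 30 µl min⁻¹, 5 min association and 5 min dissociation. Regeneration was 50 mM HCl. Inhibition of CD40L binding was taken from reference-subtracted sensorgrams.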

[4] = target: T1, Tumor necrosis factor receptor superfamily member 5; assay: Inhibition of recombinant human CD40L:mouse CD8 tail binding to human CD40 by surface plasmon resonance method; procedure, shortened: as §1
[5] = test system: BL-41; assay: Induction of apoptosis in CD40-positive human BL41 cells assessed as decrease in mitochondrial membrane potential after 16 hrs by mean fluorescence intensity; format: functional, cell-based
Procedure, shortened: (§2)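 BL41 Burkitt lymphoma cells in RPMI 1640 with 10% FBS were seeded at 5×10^5 ml⁻¹ and exposed to inducers at 37 °C (16 h). Apoptosis was read by flow cytometry, either as loss of DiOC₆(3) uptake (Δψm) or as annexin V–FITC/PI co-staining. Specific apoptosis % = (treated − control)×100/(100 − control). Values are means of three independent experiments.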

[6] = test system: BL-41; assay: Induction of apoptosis in CD40-positive human BL41 cells assessed as detection of phosphatidylserine expression using annexin V-FITC and propidium iodine staining by flow cytometry; format: functional, cell-based; procedure, shortened: as §2
[7] = test system: D1; assay: Induction of mouse D1 cell maturation assessed as CD80 expression at 5 to 10 uM after 48 hrs by flow cytometry in presence of 10 ug/ml LPS inhibitor polymyxin B; format: functional, cell-based
Procedure, shortened: (§3)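 D1 cells (2×10^5 ml⁻¹, 48 h preculture) were treated 48 h with inducers in fresh medium. Assays were also run with polymyxin B present to exclude LPS-driven activation, and LPS at 10 µg ml⁻¹ was the reference stimulus. Cells were harvested in PBS/EDTA and surface maturation markers were measured by flow cytometry.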

[8] = test system: D1; assay: Induction of mouse D1 cell maturation assessed as CD86 expression at 5 to 10 uM after 48 hrs by flow cytometry in presence of 10 ug/ml LPS inhibitor polymyxin B; format: functional, cell-based; procedure, shortened: as §3
[9] = test system: D1; assay: Induction of mouse D1 cell maturation assessed as CD54 expression at 5 to 10 uM after 48 hrs by flow cytometry in presence of 10 ug/ml LPS inhibitor polymyxin B; format: functional, cell-based; procedure, shortened: as §3
[10] = target: T2, Tumor necrosis factor receptor superfamily member 1B (Homo sapiens) (UniProt P20333); assay: Binding affinity to human Tumor necrosis factor receptor 2 by surface plasmon resonance method
T2 sequence (whole entry): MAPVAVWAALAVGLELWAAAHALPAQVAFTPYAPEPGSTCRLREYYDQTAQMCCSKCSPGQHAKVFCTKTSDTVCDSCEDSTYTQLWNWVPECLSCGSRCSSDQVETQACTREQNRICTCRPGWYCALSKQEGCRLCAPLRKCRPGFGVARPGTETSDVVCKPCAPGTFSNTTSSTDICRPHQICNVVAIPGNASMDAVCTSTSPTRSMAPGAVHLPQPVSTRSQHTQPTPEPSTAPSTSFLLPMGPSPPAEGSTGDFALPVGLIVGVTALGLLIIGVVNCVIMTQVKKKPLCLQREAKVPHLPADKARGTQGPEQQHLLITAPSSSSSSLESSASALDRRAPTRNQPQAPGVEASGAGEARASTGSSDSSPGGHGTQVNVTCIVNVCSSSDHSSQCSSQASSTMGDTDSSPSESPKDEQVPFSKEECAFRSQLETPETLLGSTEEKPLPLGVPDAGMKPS
Procedure, shortened: (§4)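 TNFR:Fc fusion proteins were captured on an anti-Ig-coated CM5 chip at equivalent protein mass. An irrelevant IgG2a served as control surface. Ligands were injected at several concentrations at 25 °C in HBS-EP running buffer, pH 7.4, 30 µl min⁻¹ flow, 5 min association and 5 min dissociation, with 50 mM HCl regeneration. Reference-subtracted sensorgrams were fitted to binding models.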

[11] = target: Tumor necrosis factor receptor superfamily member 10A (Homo sapiens) (UniProt O00220); assay: Binding affinity to human TNF-related apoptosis-inducing ligand receptor 1 by surface plasmon resonance method; procedure, shortened: as §4
[12] = target: T3, Tumor necrosis factor receptor superfamily member 1A (Homo sapiens) (UniProt P19438); assay: Binding affinity to human TNFR1 by surface plasmon resonance method; procedure, shortened: as §4
T3 sequence (whole entry): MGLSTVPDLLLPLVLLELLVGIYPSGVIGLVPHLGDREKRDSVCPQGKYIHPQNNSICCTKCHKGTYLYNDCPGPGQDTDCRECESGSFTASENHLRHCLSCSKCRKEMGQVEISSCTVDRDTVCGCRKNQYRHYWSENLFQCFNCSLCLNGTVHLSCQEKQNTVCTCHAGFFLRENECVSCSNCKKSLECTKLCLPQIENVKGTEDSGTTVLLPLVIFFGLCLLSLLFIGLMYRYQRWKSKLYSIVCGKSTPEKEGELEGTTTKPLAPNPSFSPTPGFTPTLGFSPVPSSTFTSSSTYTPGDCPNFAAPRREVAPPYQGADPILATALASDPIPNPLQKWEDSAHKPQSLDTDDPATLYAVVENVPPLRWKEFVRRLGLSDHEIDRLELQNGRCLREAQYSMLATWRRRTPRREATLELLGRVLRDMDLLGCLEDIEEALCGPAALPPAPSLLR

[13] = Activation of NF-kappaB pathway in mouse D1 cells assessed as increased degradation of IkappaBalpha protein by immunoblotting assay; format: functional, cell-based
Procedure, shortened: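 D1 dendritic cells grown in IMDM with 10% FBS and 30% NIH/3T3 supernatant as GM-CSF source; 2×10^5 cells ml⁻¹ precultured 48 h, then fresh medium with inducers added. Cells washed, harvested in PBS/2 mM EDTA, lysed and immunoblotted for IκBα, with actin as loading reference; IκBα/actin band intensity ratio reported.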

[14] = test system: D1; assay: Induction of interleukin-12 production in mouse D1 cells by RT-PCR method; format: functional, cell-based
Procedure, shortened: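 D1 cells, precultured 48 h at 2×10^5 ml⁻¹, were given fresh medium containing inducers. After incubation, RNA was analysed by comparative RT-PCR for IL-12 p40 mRNA, with Gapdh as housekeeping control. LPS at 10 µg ml⁻¹ served as reference stimulus.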

[15] = test system: A20; assay: Induction of apoptosis in mouse CD40-expressing mouse A20 cells assessed as decrease in mitochondrial membrane potential after 16 hrs by mean fluorescence intensity; format: functional, cell-based
Procedure, shortened: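 Mouse A20 lymphoma cells treated at 37 °C and analysed by flow cytometry for reduced DiOC₆(3) uptake (loss of mitochondrial membrane potential). Result given as percentage specific apoptosis relative to untreated control cells.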

[16] = target: T4, Tumor necrosis factor receptor superfamily member EDAR (Homo sapiens) (UniProt Q9UNE0); assay: Binding affinity to human Ectodysplasin-A receptor by surface plasmon resonance method; procedure, shortened: as §4
T4 sequence (whole entry): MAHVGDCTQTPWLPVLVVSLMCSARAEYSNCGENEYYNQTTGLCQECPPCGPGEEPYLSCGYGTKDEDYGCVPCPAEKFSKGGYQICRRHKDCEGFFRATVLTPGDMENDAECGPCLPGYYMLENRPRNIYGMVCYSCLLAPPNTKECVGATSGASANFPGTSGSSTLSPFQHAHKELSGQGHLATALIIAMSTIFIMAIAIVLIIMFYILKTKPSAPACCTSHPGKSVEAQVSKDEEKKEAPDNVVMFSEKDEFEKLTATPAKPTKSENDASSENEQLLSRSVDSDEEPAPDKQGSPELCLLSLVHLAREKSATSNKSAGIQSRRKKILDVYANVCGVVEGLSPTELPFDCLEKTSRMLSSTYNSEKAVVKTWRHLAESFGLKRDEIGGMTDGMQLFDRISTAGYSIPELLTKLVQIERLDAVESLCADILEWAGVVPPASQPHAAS

[17] = target: T5, Tumor necrosis factor receptor superfamily member 17 (Mus musculus) (UniProt O88472); assay: Binding affinity to mouse B-cell maturation protein by surface plasmon resonance method; procedure, shortened: as §4
T5 sequence (whole entry): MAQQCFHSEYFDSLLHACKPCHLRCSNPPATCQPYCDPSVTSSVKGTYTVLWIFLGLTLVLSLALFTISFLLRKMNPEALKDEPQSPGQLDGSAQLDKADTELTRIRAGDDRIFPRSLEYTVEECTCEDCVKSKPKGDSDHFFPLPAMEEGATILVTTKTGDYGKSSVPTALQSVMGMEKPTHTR

[18] = target: Tumor necrosis factor receptor superfamily member 3 (Homo sapiens) (UniProt P36941); assay: Binding affinity to human lymphotoxin beta receptor by surface plasmon resonance method
Procedure, shortened: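 TNFR:Fc fusion captured at 5 µl min⁻¹ on a CM5 chip precoated by amine coupling with rabbit anti-mouse Ig or goat anti-human Ig (~10,000 RU). Mimetics injected at several concentrations at 30 µl min⁻¹, 5 min association and 5 min dissociation, 25 °C, HBS-EP pH 7.4. Regeneration 30 s with 50 mM HCl. Control-channel sensorgrams subtracted and fitted to binding models.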

[19] = test system: BL-41; assay: Induction of apoptosis in CD40-positive human BL41 cells assessed as reduction in DiOC6 dye uptake after DAPI staining

T1 sequence (P25942 whole entry): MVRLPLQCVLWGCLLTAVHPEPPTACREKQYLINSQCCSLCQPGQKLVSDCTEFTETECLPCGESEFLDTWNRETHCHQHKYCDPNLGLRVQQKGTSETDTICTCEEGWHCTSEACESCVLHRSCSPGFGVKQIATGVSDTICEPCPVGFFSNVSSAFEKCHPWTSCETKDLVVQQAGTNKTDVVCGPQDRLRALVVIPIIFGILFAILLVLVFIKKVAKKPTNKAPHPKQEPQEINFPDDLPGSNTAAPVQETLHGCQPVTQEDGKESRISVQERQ
Sequence of Tumor necrosis factor receptor superfamily member 3 (Homo sapiens) (P36941 whole entry, the tested form may be a part): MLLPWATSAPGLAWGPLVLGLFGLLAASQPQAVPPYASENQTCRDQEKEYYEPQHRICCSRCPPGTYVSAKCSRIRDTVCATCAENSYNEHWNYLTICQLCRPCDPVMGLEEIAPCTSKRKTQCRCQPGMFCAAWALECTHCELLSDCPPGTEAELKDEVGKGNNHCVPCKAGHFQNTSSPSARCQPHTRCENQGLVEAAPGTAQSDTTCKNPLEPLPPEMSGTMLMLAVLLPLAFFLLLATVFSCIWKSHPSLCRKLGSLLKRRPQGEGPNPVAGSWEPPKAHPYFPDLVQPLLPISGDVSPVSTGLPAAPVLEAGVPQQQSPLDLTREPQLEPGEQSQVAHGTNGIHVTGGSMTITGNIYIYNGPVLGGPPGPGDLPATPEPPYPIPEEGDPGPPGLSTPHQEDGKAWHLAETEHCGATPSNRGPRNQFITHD
Sequence of Tumor necrosis factor receptor superfamily member 10A (Homo sapiens) (O00220 whole entry): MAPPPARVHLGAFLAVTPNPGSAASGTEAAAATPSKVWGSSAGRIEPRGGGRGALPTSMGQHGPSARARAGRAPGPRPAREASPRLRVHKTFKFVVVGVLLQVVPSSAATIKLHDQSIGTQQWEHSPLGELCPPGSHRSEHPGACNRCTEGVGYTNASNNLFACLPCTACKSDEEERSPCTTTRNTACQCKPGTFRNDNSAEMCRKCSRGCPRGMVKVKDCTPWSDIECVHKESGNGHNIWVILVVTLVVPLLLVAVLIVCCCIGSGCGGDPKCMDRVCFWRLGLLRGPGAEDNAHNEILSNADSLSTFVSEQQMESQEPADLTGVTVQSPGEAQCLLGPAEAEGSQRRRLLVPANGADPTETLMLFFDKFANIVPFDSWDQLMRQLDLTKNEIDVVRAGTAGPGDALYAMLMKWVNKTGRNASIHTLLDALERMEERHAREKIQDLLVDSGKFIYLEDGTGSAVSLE

Structure (SMILES) | Activity [1] | Activity [2] | inhibition [3] [%] | IC50 [4] [nM] | Activity [5] | Activity [6] | Activity [7] | Activity [8] | inhibition [4] | Activity [9] | Activity [10] | Activity [11] | Activity [12] | Activity [13] | Activity [14] | Activity [15] | Activity [16] | Activity [17] | Activity [18] | Activity [19]
NCCCC[C@H](N)C(=O)NCC(=O)N[C@@H](Cc1ccc(O)cc1)C(=O)N[C@@H](Cc1ccc(O)cc1)C(=O)NCCCCCC(=O)NCCCOCC(COCCCNC(=O)CCCCCNC(=O)[C@H](Cc1ccc(O)cc1)NC(=O)[C@H](Cc1ccc(O)cc1)NC(=O)CNC(=O)[C@@H](N)CCCCN)(COCCCNC(=O)CCCCCNC(=O)[C@H](Cc1ccc(O)cc1)NC(=O)[C@H](Cc1ccc(O)cc1)NC(=O)CNC(=O)[C@@H](N)CCCCN)NC(=O)CCC(N)=O | inactive | inactive | 20 | > 10000 | inactive | inactive |  |  |  |  |  |  |  |  |  |  |  |  |  | 
NCCCC[C@H](N)C(=O)NCC(=O)N[C@@H](Cc1ccc(O)cc1)C(=O)N[C@@H](Cc1ccc(O)cc1)C(=O)NCCCCCC(=O)O (H-KGYY[Ahx]-OH) | inactive | inactive |  |  | inactive | inactive | inactive | inactive | inactive | inactive |  |  |  |  |  |  |  |  |  | 
C[C@H]1NC(=O)[C@H](CCCCN)NC(=O)[C@@H](C)NC(=O)[C@H](CCCCN)NC(=O)[C@@H](C)NC(=O)[C@H](CCCCN)NC1=O | inactive | inactive |  |  | inactive | inactive | inactive | inactive | inactive | inactive |  |  |  |  |  |  |  |  |  | 
C[C@@H](NC(=O)[C@H](CCCCNC(=O)CCCCCNC(=O)[C@H](Cc1ccc(O)cc1)NC(=O)[C@H](Cc1ccc(O)cc1)NC(=O)CNC(=O)[C@@H](N)CCCCN)NC(=O)[C@@H](C)NC(=O)[C@H](CCCCNC(=O)CCCCCNC(=O)[C@H](Cc1ccc(O)cc1)NC(=O)[C@H](Cc1ccc(O)cc1)NC(=O)CNC(=O)[C@@H](N)CCCCN)NC(=O)[C@@H](C)NC(=O)[C@@H](N)CCCCNC(=O)CCCCCNC(=O)[C@H](Cc1ccc(O)cc1)NC(=O)[C@H](Cc1ccc(O)cc1)NC(=O)CNC(=O)[C@@H](N)CCCCN)C(=O)O | inactive | inactive |  |  | inactive | inactive | inactive | inactive | inactive | inactive |  |  |  |  |  |  |  |  |  | 
C[C@H]1NC(=O)[C@H](CCCCNC(=O)CCCCCNC(=O)[C@H](Cc2ccc(O)cc2)NC(=O)[C@H](Cc2ccc(O)cc2)NC(=O)CNC(=O)[C@@H](N)CCCCN)NC(=O)[C@@H](C)NC(=O)[C@H](CCCCNC(=O)CCCCCNC(=O)[C@H](Cc2ccc(O)cc2)NC(=O)[C@H](Cc2ccc(O)cc2)NC(=O)CNC(=O)[C@@H](N)CCCCN)NC(=O)[C@@H](C)NC(=O)[C@H](CCCCNC(=O)CCCCCNC(=O)[C@H](Cc2ccc(O)cc2)NC(=O)[C@H](Cc2ccc(O)cc2)NC(=O)CNC(=O)[C@@H](N)CCCCN)NC1=O (cyclo(K([Ahx-Tyr-Tyr-Gly-Lys])[dA]K([Ahx-Tyr-Tyr-Gly-Lys])[dA]K([Ahx-Tyr-Tyr-Gly-Lys])[dA])) | Active | Active |  | 78 | Active | Active | Active | Active |  | Active | inactive | inactive | inactive | Active | Active | Active | inactive | inactive | inactive | 
NCCCC[C@H](N)C(=O)NCC(=O)N[C@@H](Cc1ccc(O)cc1)C(=O)N[C@@H](Cc1ccc(O)cc1)C(=O)NCCCCCC(=O)NCCCC[C@@H]1CNC(=O)C[C@H](CCCCNC(=O)CCCCCNC(=O)[C@H](Cc2ccc(O)cc2)NC(=O)[C@H](Cc2ccc(O)cc2)NC(=O)CNC(=O)[C@@H](N)CCCCN)NC[C@H](CCCCNC(=O)CCCCCNC(=O)[C@H](Cc2ccc(O)cc2)NC(=O)[C@H](Cc2ccc(O)cc2)NC(=O)CNC(=O)[C@@H](N)CCCCN)NC(=O)C1 | Active | Active |  | 50 | Active | Active |  |  |  |  |  |  |  |  |  |  |  |  |  | Active
